Data set [1] has as its target Toll-like receptor 2 (Homo sapiens) (UniProt O60603). Nature of the data set: Antagonist activity at TLR2 in human PBMC assessed as inhibition of Pam3CSK4-induced TNFalpha signalling after 24 hrs by ELISA. The format is cell-based. A digest of the protocol:
(§1)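 Human PBMC seeded at 2.5 × 10⁵ cells per well in RPMI 1640 with 10% FBS and 1% penicillin/streptomycin. Cells treated with compound plus Pam₃CSK₄ 10 ng/ml for 24 h at 37 °C, 5% CO₂. Supernatants stored frozen at −80 °C. TNF-α measured by sandwich ELISA against recombinant human standards, each sample in triplicate.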

Data set [2] can be described thus: Cytotoxicity against HEK-Blue cells up to 100 uM after 24 hrs by MTT assay. The format is cell-based. The conditions noted are these: human. The gist of the method:
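HEK-TLR2 cells in DMEM with 10% FBS, plated at 4 × 10⁴ cells per well for 24 h. Compound plus Pam₃CSK₄ (final 10 ng/ml) added, then incubated 24 h. MTT (5 mg/ml in PBS) added for 3 h at 37 °C. Formazan dissolved in DMSO; absorbance read at 490 nm.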

Data set [3] addresses Toll-like receptor 2 (Homo sapiens) (UniProt O60603). The data set can be described thus: Antagonist activity at human TLR2 expressed in HEK-Blue cells assessed as inhibition of Pam3CSK4-induced TLR2 upregulation at 10 uM by Western blot analysis. The format is cell-based. The gist of the method:
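HEK-Blue hTLR2 cells treated with compound and Pam₃CSK₄ at 400 ng/ml. Lysed in RIPA buffer with 1% PMSF; proteins run on SDS-PAGE and transferred to PVDF. Membranes blocked with 5% milk in TBST. Probed overnight at 4 °C with anti-TLR2 (1:250) and anti-GAPDH (1:2000), then HRP secondary (1:2500) 1 h at RT. Detected by ECL.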

The target of data set [4] is Toll-like receptor 3 (Homo sapiens) (UniProt O15455). Nature of the data set: Antagonist activity at human TLR3 expressed in HEK-Blue assessed as inhibition of poly 1:C-induced NF-kappaB activation-mediated SEAP production at 25 uM after 24 hrs by Quanti-blue-based assay. The gist of the method: (§2)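 HEK-Blue hTLR2 cells in DMEM with 10% serum and antibiotics, plated at 4 × 10⁴ cells per well for 24 h. Medium then replaced with compound plus agonist for 24 h at 37 °C. Agonists (final): Pam₃CSK₄ 10 ng/ml (TLR1/2), Pam₂CSK₄ 10 ng/ml (TLR2/6), Poly I:C 10 µg/ml (TLR3). Supernatant mixed 1:1 with Quanti-Blue; SEAP read at OD 620 nm after 15–30 min.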
Chain of Toll-like receptor 3 (Homo sapiens) (O15455 whole entry): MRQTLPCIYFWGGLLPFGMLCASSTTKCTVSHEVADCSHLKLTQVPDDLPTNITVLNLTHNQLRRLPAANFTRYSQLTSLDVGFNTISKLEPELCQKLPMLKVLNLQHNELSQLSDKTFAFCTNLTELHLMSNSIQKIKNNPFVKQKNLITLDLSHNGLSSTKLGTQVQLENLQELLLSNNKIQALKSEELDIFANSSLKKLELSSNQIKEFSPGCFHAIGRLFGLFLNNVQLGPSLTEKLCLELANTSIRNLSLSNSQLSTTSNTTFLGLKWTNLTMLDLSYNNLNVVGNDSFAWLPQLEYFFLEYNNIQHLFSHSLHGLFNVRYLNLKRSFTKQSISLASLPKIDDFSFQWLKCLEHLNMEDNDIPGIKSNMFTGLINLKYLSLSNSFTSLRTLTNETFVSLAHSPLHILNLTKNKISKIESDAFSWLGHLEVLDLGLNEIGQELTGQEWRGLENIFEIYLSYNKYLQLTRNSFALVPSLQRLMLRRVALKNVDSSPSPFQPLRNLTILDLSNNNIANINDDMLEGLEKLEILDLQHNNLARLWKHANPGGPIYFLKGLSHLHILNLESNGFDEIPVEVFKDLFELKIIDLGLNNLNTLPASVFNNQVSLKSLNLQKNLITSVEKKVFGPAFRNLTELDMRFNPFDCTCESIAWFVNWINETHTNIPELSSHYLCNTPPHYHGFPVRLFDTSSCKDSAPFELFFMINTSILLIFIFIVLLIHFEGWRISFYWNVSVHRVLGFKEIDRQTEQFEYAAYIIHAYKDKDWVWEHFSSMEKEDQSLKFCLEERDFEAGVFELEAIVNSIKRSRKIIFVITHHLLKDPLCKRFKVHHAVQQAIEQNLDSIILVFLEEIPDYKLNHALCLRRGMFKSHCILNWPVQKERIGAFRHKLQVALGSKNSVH

Data set [5] deals with Toll-like receptor 2 (Homo sapiens) (UniProt O60603). The data set can be described thus: Antagonist activity at human TLR2 expressed in HEK-blue cells assessed as inhibition of Pam3CSK4-induced NF-kappaB activation-mediated SEAP production at 25 uM after 24 hrs by Quanti-blue-based assay. The format is cell-based. The gist of the method:
as §2

The target is the same in data set [6]. The data set can be described thus: Antagonist activity at TLR2 in human PBMC assessed as inhibition of Pam3CSK4-induced TNFalpha signalling at 10 uM after 24 hrs by ELISA relative to control. The format is cell-based. A digest of the protocol:
as §1

The target in the next data set is TLR2/TLR6 (Homo sapiens) (UniProt O60603+Q9Y2C9). The data set can be described thus: Antagonist activity at human TLR2/6 expressed in HEK-blue cells assessed as inhibition of Pam2CSK4-induced NF-kappaB activation-mediated SEAP production at 25 uM after 24 hrs by Quanti-blue-based assay. The format is cell-based. The gist of the method:
as §2

The target of data set [7] is Toll-like receptor 2 (Homo sapiens) (UniProt O60603). The data set can be described thus: Antagonist activity at human TLR2 expressed in HEK-blue cells assessed as inhibition of Pam3CSK4-induced NF-kappaB activation-mediated SEAP production at 50 uM after 24 hrs by Quanti-blue-based assay. The format is cell-based. A digest of the protocol: as §2
Chain of Toll-like receptor 2 (Homo sapiens) (O60603 whole entry): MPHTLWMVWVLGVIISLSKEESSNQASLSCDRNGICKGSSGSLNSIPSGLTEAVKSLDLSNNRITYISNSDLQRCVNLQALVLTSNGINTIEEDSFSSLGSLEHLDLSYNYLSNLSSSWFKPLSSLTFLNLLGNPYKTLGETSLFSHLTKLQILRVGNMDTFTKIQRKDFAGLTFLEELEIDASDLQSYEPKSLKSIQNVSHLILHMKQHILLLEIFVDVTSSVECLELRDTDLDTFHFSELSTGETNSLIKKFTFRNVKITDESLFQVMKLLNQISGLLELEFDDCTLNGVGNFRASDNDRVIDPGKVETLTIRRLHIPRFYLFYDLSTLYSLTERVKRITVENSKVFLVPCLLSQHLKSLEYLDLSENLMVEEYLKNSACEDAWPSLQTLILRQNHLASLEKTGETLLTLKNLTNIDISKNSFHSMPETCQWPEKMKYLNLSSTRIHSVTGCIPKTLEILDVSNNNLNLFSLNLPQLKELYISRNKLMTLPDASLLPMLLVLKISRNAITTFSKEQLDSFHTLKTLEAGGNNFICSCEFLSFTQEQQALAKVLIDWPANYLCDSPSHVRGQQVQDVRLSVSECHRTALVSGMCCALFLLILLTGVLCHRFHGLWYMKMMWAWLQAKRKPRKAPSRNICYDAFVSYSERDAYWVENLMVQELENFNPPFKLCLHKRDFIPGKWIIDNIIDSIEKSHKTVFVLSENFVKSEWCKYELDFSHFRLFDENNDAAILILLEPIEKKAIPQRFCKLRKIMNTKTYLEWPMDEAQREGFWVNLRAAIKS
Data set [8] has as its target Toll-like receptor 2 (Mus musculus) (UniProt Q9QUN7). Nature of the data set: Antagonist activity at TLR2 in mouse Raw 264.7 cells assessed as decrease in Pam3CSK4-induced iNOS levels at 40 uM after 24 hrs relative to positive control. The format is cell-based. The gist of the method: (§3)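 Raw 264.7 cells in RPMI 1640 with 10% serum and antibiotics, plated at 8 × 10⁴ cells per well for 24 h. Compound and TLR agonist (Pam₃CSK₄ for TLR1/2, Pam₂CSK₄ for TLR2/6) added, then incubated 24 h. Nitric oxide in supernatant detected with DAN (0.05 mg/ml in 0.62 M HCl), 15 min in the dark.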

The target in another data set is TLR2/TLR6 (Mus musculus) (UniProt Q9QUN7+Q9EPW9). Nature of the data set: Antagonist activity at TLR2/TLR6 in mouse Raw 264.7 cells assessed as decrease in Pam2CSK4-induced iNOS levels at 40 uM after 24 hrs relative to positive control. The format is cell-based. A digest of the protocol:
as §3

In data set [9] the target is Toll-like receptor 1/2 (Homo sapiens) (UniProt O60603+Q15399). Nature of the data set: Antagonist activity at human TLR1/2 expressed in HEK-blue cells assessed as inhibition of Pam3CSK4-induced NF-kappaB activation-mediated SEAP production at 25 uM after 24 hrs by Quanti-blue-based assay. The format is cell-based. A digest of the protocol: as §2

Data on one compound can be found in ChEMBL document CHEMBL4219143, “Synthesis, structure-activity relationships and preliminary mechanism study of N-benzylideneaniline derivatives as potential TLR2 inhibitors” (Bioorg Med Chem, 2018).

Active and inactive are the calls of the source. The rule behind the calls is not given here.

Chain of Toll-like receptor 2 (Mus musculus) (Q9QUN7 whole entry): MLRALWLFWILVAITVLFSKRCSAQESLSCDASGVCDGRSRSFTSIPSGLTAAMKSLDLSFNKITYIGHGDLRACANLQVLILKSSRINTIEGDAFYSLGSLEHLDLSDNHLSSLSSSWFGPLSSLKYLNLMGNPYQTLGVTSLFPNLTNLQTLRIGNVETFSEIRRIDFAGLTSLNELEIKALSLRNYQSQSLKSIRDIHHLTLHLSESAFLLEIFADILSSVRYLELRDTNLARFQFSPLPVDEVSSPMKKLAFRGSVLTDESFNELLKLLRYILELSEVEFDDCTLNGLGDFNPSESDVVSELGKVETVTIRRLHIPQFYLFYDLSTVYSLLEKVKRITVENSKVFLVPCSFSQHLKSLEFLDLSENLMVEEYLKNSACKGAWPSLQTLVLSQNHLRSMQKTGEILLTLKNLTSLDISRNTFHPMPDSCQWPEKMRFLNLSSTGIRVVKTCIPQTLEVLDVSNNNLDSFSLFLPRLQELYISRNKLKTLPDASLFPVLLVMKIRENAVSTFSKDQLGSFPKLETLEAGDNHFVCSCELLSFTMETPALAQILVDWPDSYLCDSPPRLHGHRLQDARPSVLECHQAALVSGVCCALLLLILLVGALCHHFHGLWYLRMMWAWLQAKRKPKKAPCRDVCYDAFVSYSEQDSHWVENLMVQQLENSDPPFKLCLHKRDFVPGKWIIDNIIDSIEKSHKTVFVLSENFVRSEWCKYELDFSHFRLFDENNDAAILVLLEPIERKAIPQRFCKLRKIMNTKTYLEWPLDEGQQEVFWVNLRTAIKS

Turning to `COc1cccc(/C=N/c2ccccc2C(=O)c2ccc(Cl)cc2)c1O`, the inhibition result in data set [1] was “Dose-dependent effect”; in data set [3] it was 50%; in data set [5] it was 66.8%; in data set [6], 90%; in data set [7], 95.1%; in [8], over 70%. For the same compound, at TLR2/TLR6 (Mus musculus), the inhibition was over 70%. In [2], the Activity entry is “Non-Toxic”. Also, in [4], the inhibition result was “inactive”. Further, the inhibition entry (at TLR2/TLR6 (Homo sapiens); in data set [9]) was “Active” each time.
